# Most compounds without a hit are left out; they make up all but 1.7% or so of the library.
# HNF4A DNA FP = change in binding of human HNF4 alpha to DNA | P41235 | HNF4a-FITC DNA binding, fluorescence polarization, 1 h | activity change, % at 10 µM | 360,000 tested, 0.3% active | AID 1224865; in the data active means activity change above about 30%, passing the limit was not always enough
# IDE inh = cellular human IDE inhibition. P14735. HEK cells, FAbetaB cleavage, fluorescence polarization. inhibition, % at 5.59 µM. 320,000 tested, 0.41% active. AID 434962;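 active means percent inhibition above the average of all tested compounds plus 3 SD, set per screening campaign, cut at about 16% in these data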;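 further: IDE supplied by intact live HEK cells; FP after avidin binding of uncleaved biotin substrate so inhibition keeps polarization high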
# IDE cell activ = IDE (human) activation, cell-based. P14735. HEK cells, FAbeta-B cleavage, fluorescence polarization; 0% vehicle, 100% cell-free pure enzyme wells. activation, % at 5.96 µM. 340,000 tested, 0.073% active. AID 493087;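 active means activation above the mean of all tested compounds plus 3 SD, set per screening campaign, cut at about 17% in these data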
# TPT1 inh = inhibitors of Candida albicans tRNA 2'-phosphotransferase TPT1 | recombinant caTPT1, FP RNA substrate dephosphorylation | inhibition, % at 5 µM | 300,000 tested, 0.81% active;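 active means inhibition above the mean of all tested compounds plus 3 SD, set per screening campaign, cut at about 24% in these data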
# TbMetRS inhib = blocks T. brucei methionyl-tRNA synthetase activity; purified T. brucei MetRS, ATP depletion, Kinase-Glo luminescence; inhibition, % at 11.9 µM; 360,000 tested, 0.4% active; AID 624268;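 active means inhibition above a per-plate cutoff of the control wells' mean inhibition plus 3 SD, cut at about 5.5% in these data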
#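 Assay system: T. brucei methionyl-tRNA synthetase, purified | Medium: HEPES buffer with MgCl2, KCl, DTT, spermine, BSA, pyrophosphatase | Compound: 11.9 µM single point | Incubation: 15 min enzyme-compound preincubation, 2 h reaction, 10 min detection, 25 °C | Measured by: Kinase-Glo luciferase luminescence reporting remaining unconsumed ATP | Measure: % inhibition normalized to control-well medians | Replication: Singlicate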
# CSN inh = CSN deneddylation inhibition | inhibition, % at 12.5 µM | 360,000 tested, 0.38% active | Purified CSN, SCF-Nedd8-OG deneddylation, fluorescence polarization | Q92905 | AID 651999;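 active means pattern-corrected inhibition above about 35%, with an unprinted fluorescence ratio check between 0.5 and 1.5, limit read from the data, passing the limit was not always enough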
# Target sequence (Q92905 whole entry, looked up, one chain of several): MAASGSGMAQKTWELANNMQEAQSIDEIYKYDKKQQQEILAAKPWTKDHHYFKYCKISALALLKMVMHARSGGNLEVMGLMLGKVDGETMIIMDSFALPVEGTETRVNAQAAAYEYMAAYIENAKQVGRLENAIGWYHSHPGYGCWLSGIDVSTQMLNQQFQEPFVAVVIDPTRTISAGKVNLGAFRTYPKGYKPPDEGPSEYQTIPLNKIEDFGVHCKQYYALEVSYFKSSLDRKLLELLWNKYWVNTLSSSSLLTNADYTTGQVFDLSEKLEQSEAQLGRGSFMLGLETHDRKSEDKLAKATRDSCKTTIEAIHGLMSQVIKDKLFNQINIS
#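 Material: human Csn5 produced in HEK293T cells; Input: enzyme 0.24 nM; Reagent: SCFSkp2-Nedd8OG substrate at 10 nM final; Dosing: 12.5 µM compound; Incubation: 90 min reaction at room temperature; Detection: fluorescence polarization of the substrate; Evaluation: % inhibition of substrate cleavage by Csn5; Control set: substrate-only high control, full reaction low control.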
# TbMetRS confirm = confirmation of Trypanosoma brucei MetRS inhibitors; shares compounds with TbMetRS inhib; inhibition, % at 11.9 µM; 1,400 tested, 93% active; T. brucei MetRS enzyme, luminescence (ATP depletion); in the data active means inhibition above about 7%
# Jurkat cytotox = Jurkat T cell cytotoxicity for MetRS hits; 1,400 tested, 12% active; inhibition, % at 8.3 µM; Jurkat cells viability, ATP luminescence; shares compounds with TbMetRS inhib; in the data active means inhibition above about 15%
# Tb MetRS inh FP = T. brucei MetRS inhibition, orthogonal assay; shares compounds with TbMetRS inhib; purified T. brucei MetRS, fluorescence polarization; inhibition, % at 11.9 µM; 1,400 tested, 44% active; AID 651607; in the data active means inhibition above about 17%
# A number is an active result; i = inactive; nt = no result shown.
SMILES,HNF4A DNA FP,IDE inh,IDE cell activ,TPT1 inh,TbMetRS inhib,CSN inh,TbMetRS confirm,Jurkat cytotox,Tb MetRS inh FP
COCCNC(=O)CS(=O)Cc1nc(-c2ccccc2C)oc1C (stereo not given),i,i,i,i,59.2,i,i,i,i
CCc1ccc(NC(=O)Cn2c(=O)oc3cc(S(=O)(=O)N4CCOCC4)ccc32)cc1,i,i,i,i,15,i,12,i,i
CCCCOCCCNC(=O)C[C@@H]1C[C@@]2(C(=O)OC)CCCCC=C2N(Cc2ccc(Cl)cc2Cl)C1=O,i,nt,nt,nt,i,i,nt,nt,nt
CC(C)c1ccc(OCC(=O)NCc2ccccc2)cc1,i,i,i,i,i,i,nt,nt,nt
COCC(=O)N1C[C@H](C)[C@H](OC)CN(C)C(=O)c2cc(NC(=O)Nc3cccc(F)c3)ccc2OC[C@@H]1C,i,nt,nt,nt,34,i,43,i,18
COc1ccc(N/C=C2\CCOC2=O)cc1,i,i,i,i,i,i,nt,nt,nt
CS(=O)(=O)N1N=C(c2cccs2)CC1c1ccccc1 (stereo not given),i,i,i,i,i,i,nt,nt,nt
COc1ccccc1NS(=O)(=O)c1cccc(C(=O)NCC2(N3CCCCC3)CCCCC2)c1,i,nt,i,nt,i,i,nt,nt,nt
CC(NC(=O)c1cccc2c1Oc1ccccc1S2)C(=O)O (stereo not given),i,nt,nt,nt,8.7,i,11.4,i,i
Cc1noc(C)c1COC(=O)CCCOc1ccc(Cl)cc1Cl,i,i,i,i,7.0,i,19,i,i
Cc1cc2c(c(=O)n1Cc1ccccn1)C(c1ccc3c(c1)OCO3)C(C#N)=C(N)O2 (stereo not given),i,i,i,i,13.8,i,i,i,i
CCCC(=O)Nc1cc(-c2nnc(OC)c3ccccc23)ccc1N1CCCCC1,nt,i,nt,i,nt,nt,nt,nt,nt
Cc1cccc(OCCSCc2nc3ccccc3[nH]2)c1,i,i,i,i,8.7,i,19.6,i,i
CC(C)(C)OC(=O)CN1C(=O)S/C(=C\c2ccc(-c3cccc(C(=O)O)c3)o2)C1=O,nt,i,nt,i,nt,nt,nt,nt,nt
CC(=O)Nc1cccc(-c2ccnc3c2CC(C)(C(=O)NCc2ccc(F)c(F)c2)O3)c1 (stereo not given),i,nt,nt,nt,i,i,nt,nt,nt
O=C(CC(C(=O)NCc1ccccc1)c1nc2ccccc2c(=O)[nH]1)NCc1ccccc1 (stereo not given),i,i,i,i,i,i,nt,nt,nt
c1ccc2c(CCNc3ncnc4nc[nH]c34)cccc2c1,i,i,i,i,43,i,58,i,35
N#C/C(=C/c1cccc(O)c1)C(=O)NCc1ccc(Cl)cc1,i,i,i,i,i,i,nt,nt,nt
CCOC(=O)C1=C(c2ccccc2)N=c2s/c(=C\c3cc(OC)c(OC)c(OC)c3)c(=O)n2C1c1cccs1 (stereo not given),i,i,i,i,i,i,nt,nt,nt
Cc1ccc(S(=O)(=O)N2C[C@H]3C(=O)C[C@@H](c4ccccc4)N(S(C)(=O)=O)[C@H]3C[C@H]2c2ccccc2)cc1,i,nt,nt,nt,i,i,nt,nt,nt
Cc1ccc2[nH]c3c(NCCN4CCOCC4)ncnc3c2c1,i,nt,i,nt,11.1,i,22.3,i,i
CN(O)/C=N/C(=S)Nc1ccc(Cl)cc1Cl,i,i,i,i,i,i,nt,nt,nt
O=C(Cn1c(CO)nc2ccccc21)Nc1cc(C(F)(F)F)ccc1N1CCOCC1,i,i,i,i,14.2,i,26.4,i,i
CNc1ccc(Br)cc(C(=O)/C=C/c2cccc(Cl)c2Cl)c1=O,i,nt,i,nt,i,i,nt,nt,nt
O=C(CSc1nc2ccccc2[nH]1)Nc1cc(C(F)(F)F)ccc1N1CCOCC1,i,i,i,i,i,i,nt,nt,nt
SMILES,HNF4A DNA FP,IDE inh,IDE cell activ,TPT1 inh,TbMetRS inhib,CSN inh,TbMetRS confirm,Jurkat cytotox,Tb MetRS inh FP
Cc1ccc(-c2cc3cccc[n+]3cc2-c2ccc(C)cc2)cc1,i,i,i,i,i,i,nt,nt,nt
CCNC(=O)CCCOc1ccc(Cl)cc1Cl,i,i,i,i,6.3,i,14,i,i
Cc1ccc(NC(=O)CN(C)C(=O)CCOc2cccc(C)c2)cc1,i,i,i,i,6.0,i,11,i,i
CN(C(=O)c1ccc(Br)o1)C1(C)CCS(=O)(=O)C1 (stereo not given),i,i,i,i,i,i,nt,nt,nt
O=C(/C=C/[C@H]1O[C@@H](n2ccc(=O)[nH]c2=O)[C@H](O)[C@@H]1O)NC1CCN(Cc2ccccc2)C1 (stereo not given in full),i,nt,nt,nt,i,i,nt,nt,nt
O=C(O)C1C2CCC(C2)C1C(=O)NCCc1ccccc1 (stereo not given),i,i,i,i,i,i,nt,nt,nt
COc1ccccc1C=NNc1ccc([N+](=O)[O-])cn1,i,nt,i,nt,i,i,nt,nt,nt
CCN1C(=O)[C@H]2[C@H]3CN=C(SCc4ccc(C)cc4)N3[C@@](Cc3ccccc3)(C(=O)OC)[C@H]2C1=O,i,nt,i,nt,i,i,nt,nt,nt
O=C(N/N=C/c1ccccc1)c1cccc2ccccc12,i,i,i,i,i,i,nt,nt,nt
Cc1cc(Cl)ccc1OCCCC(=O)NCCc1nnc2ccccn12,i,i,i,i,7.2,i,14,i,i
O=C(CSc1nnc2c(n1)[nH]c1ccc(F)cc12)NCc1ccc(F)cc1,i,i,i,i,17.1,i,70.7,i,49.1
CCCCCCCC/C=C\CCCCCCCC(=O)NCCO,i,i,i,i,i,i,nt,nt,nt
Cc1cccc(C)c1NC(=O)/C(C#N)=C/c1ccsc1,i,i,i,i,i,i,nt,nt,nt
COCCNC(=O)CSc1cc(-c2ccccc2)c2ccc(OC)cc2n1,i,i,i,i,i,i,nt,nt,nt
CCN1CCCC1CNc1ncnc2c1[nH]c1ccc(Cl)cc12 (stereo not given),i,i,i,i,37.9,i,59.2,i,36.0
COc1ccc(CNC(=O)CSc2nnc3c(n2)[nH]c2ccc(F)cc23)cc1,i,i,i,i,32.9,i,92.0,i,66.1
O=C(CN1c2cccc3cccc(c23)S1(=O)=O)Nc1ccccc1Br,i,i,i,nt,i,i,nt,nt,nt
COc1ccc(N=C2NC(=O)/C(=C/C=C/c3ccccc3)S2)cc1,i,i,i,i,i,i,nt,nt,nt
O=C(COC(=O)CCCOc1ccc(Cl)cc1Cl)NCc1ccccc1,i,i,i,i,40,i,57,i,43
